Experimental data from ChEMBL document CHEMBL3875141, “2,4,5-Trisubstituted thiazole derivatives as HIV-1 NNRTIs effective on both wild-type and mutant HIV-1 reverse transcriptase: Optimization of the substitution of positions 4 and 5” (Eur J Med Chem, 2016).

Tests used:
[1] = tested on: Human immunodeficiency virus 1; assay: Ratio of IC50 for HIV-1 NL4-3 harboring RT-K103N/V108I double mutant infected in HEK293T cells co-expressing vesicular stomatitis virus glycoprotein to IC50 for wild-type HIV-1 NL4-3 infected in HEK293T cells co-expressing vesicular stomatitis virus glycoprotein; assay type: functional, HEK-293T
Procedure, shortened: (§1)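 Fold change: mean IC50 against each RT-mutant VSV-G-pseudotyped virus divided by IC50 against wild-type pseudovirus. Both values come from the same HEK293T assay: 0.2 ng p24/mL inoculum, compound added 15 min before infection, luciferase read-out at 48 h.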

[2] = tested on: Human immunodeficiency virus 1; assay: Ratio of IC50 for HIV-1 NL4-3 harboring RT-K103N/G190A double mutant infected in HEK293T cells co-expressing vesicular stomatitis virus glycoprotein to IC50 for wild-type HIV-1 NL4-3 infected in HEK293T cells co-expressing vesicular stomatitis virus glycoprotein; assay type: functional, HEK-293T; procedure, shortened: as §1
[3] = tested on: Human immunodeficiency virus 1; assay: Ratio of IC50 for HIV-1 NL4-3 harboring RT-K103N/P225H double mutant infected in HEK293T cells co-expressing vesicular stomatitis virus glycoprotein to IC50 for wild-type HIV-1 NL4-3 infected in HEK293T cells co-expressing vesicular stomatitis virus glycoprotein; assay type: functional, HEK-293T; procedure, shortened: as §1
[4] = tested on: Human immunodeficiency virus 1; assay: Ratio of IC50 for HIV-1 NL4-3 harboring RT-Y188L mutant infected in HEK293T cells co-expressing vesicular stomatitis virus glycoprotein to IC50 for wild-type HIV-1 NL4-3 infected in HEK293T cells co-expressing vesicular stomatitis virus glycoprotein; assay type: functional, HEK-293T; procedure, shortened: as §1
[5] = tested on: Human immunodeficiency virus 1; assay: Ratio of IC50 for HIV-1 NL4-3 harboring RT-L100I/K103N double mutant infected in HEK293T cells co-expressing vesicular stomatitis virus glycoprotein to IC50 for wild-type HIV-1 NL4-3 infected in HEK293T cells co-expressing vesicular stomatitis virus glycoprotein; assay type: functional, HEK-293T; procedure, shortened: as §1
[6] = tested on: Human immunodeficiency virus 1; assay: Ratio of IC50 for HIV-1 NL4-3 harboring RT-Y181C mutant infected in HEK293T cells co-expressing vesicular stomatitis virus glycoprotein to IC50 for wild-type HIV-1 NL4-3 infected in HEK293T cells co-expressing vesicular stomatitis virus glycoprotein; assay type: functional, HEK-293T; procedure, shortened: as §1
[7] = tested on: Human immunodeficiency virus 1; assay: Ratio of IC50 for HIV-1 NL4-3 harboring RT-K103N mutant infected in HEK293T cells co-expressing vesicular stomatitis virus glycoprotein to IC50 for wild-type HIV-1 NL4-3 infected in HEK293T cells co-expressing vesicular stomatitis virus glycoprotein; assay type: functional, HEK-293T
[8] = tested on: Human immunodeficiency virus 1; assay: Antiviral activity against HIV-1 NL4-3 harboring RT-K103N/Y181C double mutant infected in HEK293T cells coexpressing vesicular stomatitis virus glycoprotein pretreated with cells for 15 mins followed by viral infection measured after 48 hrs by luciferase reporter gene assay; assay type: functional, cell-based; conditions: hek-293t
Procedure, shortened: (§2)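 VSV-G-pseudotyped HIV-1 (wild-type or RT mutant) produced by co-transfection of HEK293T cells (calcium phosphate), supernatant harvested 48 h, 0.22 µm filtered, normalised by p24 ELISA to 0.2 ng p24/mL.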

[9] = tested on: Human immunodeficiency virus 1; assay: Antiviral activity against HIV-1 NL4-3 harboring RT-K103N/G190A double mutant infected in HEK293T cells coexpressing vesicular stomatitis virus glycoprotein pretreated with cells for 15 mins followed by viral infection measured after 48 hrs by luciferase reporter gene assay; assay type: functional, cell-based; conditions: hek-293t; procedure, shortened: as §2
[10] = tested on: Human immunodeficiency virus 1; assay: Antiviral activity against HIV-1 NL4-3 harboring RT-K103N/Y188L double mutant infected in HEK293T cells coexpressing vesicular stomatitis virus glycoprotein pretreated with cells for 15 mins followed by viral infection measured after 48 hrs by luciferase reporter gene assay; assay type: functional, cell-based; conditions: hek-293t; procedure, shortened: as §2
[11] = tested on: Human immunodeficiency virus 1; assay: Antiviral activity against HIV-1 NL4-3 harboring RT-Y188L mutant infected in HEK293T cells coexpressing vesicular stomatitis virus glycoprotein pretreated with cells for 15 mins followed by viral infection measured after 48 hrs by luciferase reporter gene assay; assay type: functional, cell-based; conditions: hek-293t; procedure, shortened: as §2
[12] = tested on: Human immunodeficiency virus 1; assay: Antiviral activity against HIV-1 NL4-3 harboring RT-L100I/K103N double mutant infected in HEK293T cells coexpressing vesicular stomatitis virus glycoprotein pretreated with cells for 15 mins followed by viral infection measured after 48 hrs by luciferase reporter gene assay; assay type: functional, cell-based; conditions: hek-293t; procedure, shortened: as §2
[13] = Inhibition of wild-type HIV-1 reverse transcriptase RNA-dependent DNA polymerase activity assessed as reduction in digoxigenin-11-dUTP incorporation using poly(rA)/oligo(dT) as template/primer incubated for 1 hr; design: species or system Human immunodeficiency virus 1
[14] = tested on: Human immunodeficiency virus 1; assay: Ratio of IC50 for HIV-1 NL4-3 harboring RT-K103N/Y181C double mutant infected in HEK293T cells co-expressing vesicular stomatitis virus glycoprotein to IC50 for wild-type HIV-1 NL4-3 infected in HEK293T cells co-expressing vesicular stomatitis virus glycoprotein; assay type: functional, HEK-293T; procedure, shortened: as §1
[15] = tested on: Human immunodeficiency virus 1; assay: Ratio of IC50 for HIV-1 NL4-3 harboring RT-K103N/Y188L double mutant infected in HEK293T cells co-expressing vesicular stomatitis virus glycoprotein to IC50 for wild-type HIV-1 NL4-3 infected in HEK293T cells co-expressing vesicular stomatitis virus glycoprotein; assay type: functional, HEK-293T; procedure, shortened: as §1
[16] = Cytotoxicity against HEK293T cells at 10 uM after 48 hrs by cell proliferation assay; assay type: toxicity, cell-based; conditions: human, hek-293t
Procedure, shortened: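 HEK 293T cells seeded at 1×10^4 cells/well, treated next day with serially diluted compounds and cultured 48 h; viability read with a cell proliferation assay kit per manufacturer's instructions. Footnote reports testing at a final concentration of 10 μM.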

[17] = tested on: Human immunodeficiency virus 1; assay: Antiviral activity against wild-type HIV-1 NL4-3 harboring vesicular stomatitis virus glycoprotein infected in HEK293T cells pretreated with cells for 15 mins followed by viral infection measured after 48 hrs by luciferase reporter gene assay; assay type: functional, cell-based; conditions: Human immunodeficiency virus 1, NL4-3, HEK-293T; procedure, shortened: as §2
[18] = tested on: Human immunodeficiency virus 1; assay: Antiviral activity against HIV-1 NL4-3 harboring RT-K103N/V108I double mutant infected in HEK293T cells coexpressing vesicular stomatitis virus glycoprotein pretreated with cells for 15 mins followed by viral infection measured after 48 hrs by luciferase reporter gene assay; assay type: functional, cell-based; conditions: hek-293t; procedure, shortened: as §2
[19] = tested on: Human immunodeficiency virus 1; assay: Antiviral activity against HIV-1 NL4-3 harboring RT-K103N/P225H double mutant infected in HEK293T cells coexpressing vesicular stomatitis virus glycoprotein pretreated with cells for 15 mins followed by viral infection measured after 48 hrs by luciferase reporter gene assay; assay type: functional, cell-based; conditions: hek-293t; procedure, shortened: as §2
[20] = tested on: Human immunodeficiency virus 1; assay: Antiviral activity against HIV-1 NL4-3 harboring RT-Y181C mutant infected in HEK293T cells coexpressing vesicular stomatitis virus glycoprotein pretreated with cells for 15 mins followed by viral infection measured after 48 hrs by luciferase reporter gene assay; assay type: functional, cell-based; conditions: hek-293t; procedure, shortened: as §2
[21] = tested on: Human immunodeficiency virus 1; assay: Antiviral activity against HIV-1 NL4-3 harboring RT-K103N mutant infected in HEK293T cells coexpressing vesicular stomatitis virus glycoprotein pretreated with cells for 15 mins followed by viral infection measured after 48 hrs by luciferase reporter gene assay; assay type: functional, cell-based; conditions: hek-293t; procedure, shortened: as §2

Cc1ccnc2c1NC(=O)c1cccnc1N2C1CC1 [NEVIRAPINE]
Ratio IC50 [1]: 90
Ratio IC50 [2]: >322
Ratio IC50 [3]: 177
Ratio IC50 [4]: >322
Ratio IC50 [5]: 161
Ratio IC50 [6]: 2152
Ratio IC50 [7]: 519
IC50 [8]: > 10000 nM
IC50 [9]: > 10000 nM
IC50 [10]: > 10000 nM
IC50 [11]: > 10000 nM
IC50 [12]: 5000 nM
IC50 [13]: 2100 nM
Ratio IC50 [14]: >322
Ratio IC50 [15]: >322

Fc1ccc(Cc2sc(NCc3ccc4c(c3)CCO4)nc2-c2ccccc2)cc1
Activity [16]: Non-Toxic
IC50 [17]: 5670 nM

COc1cccc(Cc2sc(NCc3ccc4c(c3)CCO4)nc2-c2ccccc2)c1
Activity [16]: Non-Toxic
IC50 [17]: 136 nM

Fc1ccccc1-c1nc(NCc2ccc3c(c2)CCO3)sc1Cc1c(Cl)cccc1Cl
Activity [16]: Non-Toxic
IC50 [17]: 32 nM

COc1ccccc1Cc1sc(NCc2ccc3c(c2)CCO3)nc1-c1ccccc1
Activity [16]: Non-Toxic
Ratio IC50 [1]: 21.3
Ratio IC50 [2]: 8.1
Ratio IC50 [3]: 69.2
Ratio IC50 [4]: >223.7
Ratio IC50 [5]: 73.8
Ratio IC50 [6]: 8.8
Ratio IC50 [7]: 12.2
IC50 [8]: 9560 nM
IC50 [18]: 1530 nM
IC50 [9]: 580 nM
IC50 [10]: > 10000 nM
IC50 [19]: 4980 nM
IC50 [11]: > 10000 nM
IC50 [12]: 5310 nM
IC50 [20]: 512 nM
IC50 [21]: 880 nM
IC50 [17]: 72 nM
Ratio IC50 [14]: 132.8
Ratio IC50 [15]: >223.7

COc1ccccc1Cc1sc(NCc2ccc3c(c2)CCO3)nc1-c1ccc(F)cc1F
Activity [16]: Non-Toxic
Ratio IC50 [1]: 17
Ratio IC50 [2]: 11
Ratio IC50 [3]: 23.5
Ratio IC50 [4]: >223.7
Ratio IC50 [5]: 19.5
Ratio IC50 [6]: 2.9
Ratio IC50 [7]: 6.5
IC50 [8]: 450 nM
IC50 [18]: 760 nM
IC50 [9]: 490 nM
IC50 [10]: > 10000 nM
IC50 [19]: 1050 nM
IC50 [11]: > 10000 nM
IC50 [12]: 870 nM
IC50 [20]: 130 nM
IC50 [21]: 290 nM
IC50 [17]: 44.7 to 45 nM
Ratio IC50 [14]: 10.1
Ratio IC50 [15]: >223.7

Clc1ccc(Cc2sc(NCc3ccc4c(c3)CCO4)nc2-c2ccccc2)cc1
Activity [16]: Non-Toxic
IC50 [17]: > 10000 nM

COc1ccc(Cc2sc(NCc3ccc4c(c3)CCO4)nc2-c2ccccc2)cc1
Activity [16]: Non-Toxic
IC50 [17]: > 10000 nM

COc1ccccc1Cc1sc(NCc2ccc3c(c2)CCO3)nc1-c1cc(F)cc(F)c1
Activity [16]: Non-Toxic
IC50 [17]: 7320 nM

COc1ccccc1Cc1sc(NCc2ccc3c(c2)CCO3)nc1-c1ccc(Cl)cc1Cl
Activity [16]: Non-Toxic
IC50 [17]: 88 nM

Fc1cc(F)cc(Cc2sc(NCc3ccc4c(c3)CCO4)nc2-c2ccccc2F)c1
Activity [16]: Non-Toxic
IC50 [13]: 64 nM
IC50 [17]: 10 nM

O=C1Nc2ccc(Cl)cc2[C@@](C#CC2CC2)(C(F)(F)F)O1 [EFAVIRENZ]
IC50 [8]: 58.7 nM
IC50 [10]: 13800 nM
IC50 [12]: 2490 nM
IC50 [17]: 1.04 nM

Clc1ccc(-c2nc(NCc3ccc4c(c3)CCO4)sc2Cc2c(Cl)cccc2Cl)c(Cl)c1
Activity [16]: Non-Toxic
IC50 [17]: 71 nM

Clc1ccccc1-c1nc(NCc2ccc3c(c2)CCO3)sc1Cc1c(Cl)cccc1Cl
Activity [16]: Non-Toxic
IC50 [17]: 22 nM

Fc1cc(F)cc(Cc2sc(NCc3ccc4c(c3)CCO4)nc2-c2ccccc2Cl)c1
Activity [16]: Non-Toxic
Ratio IC50 [1]: 29
Ratio IC50 [4]: 136
Ratio IC50 [6]: 39
Ratio IC50 [7]: 7.8
IC50 [18]: 300 nM
IC50 [11]: 1400 nM
IC50 [20]: 400 nM
IC50 [21]: 80 nM
IC50 [13]: 25 nM
IC50 [17]: 10 nM

Fc1cc(F)cc(Cc2sc(NCc3ccc4c(c3)CCO4)nc2-c2ccc(F)cc2F)c1
Activity [16]: Non-Toxic
Ratio IC50 [1]: 218
Ratio IC50 [4]: 504
Ratio IC50 [6]: 79
Ratio IC50 [7]: 14
IC50 [18]: 3900 nM
IC50 [11]: 7000 nM
IC50 [20]: 1100 nM
IC50 [21]: 200 nM
IC50 [17]: 13.9 to 14 nM

c1ccc(Cc2sc(NCc3ccc4c(c3)CCO4)nc2-c2ccccc2)cc1
Activity [16]: Non-Toxic
IC50 [17]: 239 nM

COc1ccccc1Cc1sc(NCc2ccc3c(c2)CCO3)nc1-c1ccccc1Cl
Activity [16]: Non-Toxic
IC50 [13]: 14 nM
IC50 [17]: 10 nM

COc1ccccc1Cc1sc(NCc2ccc3c(c2)CCO3)nc1-c1ccccc1F
Activity [16]: Non-Toxic
IC50 [13]: 20 nM
IC50 [17]: 10 nM

Fc1cc(F)cc(Cc2sc(NCc3ccc4c(c3)CCO4)nc2-c2ccc(Cl)cc2Cl)c1
Activity [16]: Non-Toxic
IC50 [17]: 68 nM

Fc1ccc(-c2nc(NCc3ccc4c(c3)CCO4)sc2Cc2c(Cl)cccc2Cl)c(F)c1
Activity [16]: Non-Toxic
IC50 [17]: 21 nM
